Laboratory results from ChEMBL document CHEMBL1151962, “Identification of N,1,4,4-tetramethyl-8-{[4-(4-methylpiperazin-1-yl)phenyl]amino}-4,5-dihydro-1H-pyrazolo[4,3-h]quinazoline-3-carboxamide (PHA-848125), a potent, orally available cyclin dependent kinase inhibitor” (J Med Chem, 2009).
In brackets after ≈: the same amount, converted by molar mass. Activity calls are given as the source filed them. No cut-off for these calls is given here.

Columns and labels:
[1] = Solubility at pH 7; type: physicochemical; settings: buffer
[2] = molecular target: T1, Cyclin-dependent kinase 2 (Homo sapiens, UniProt P24941); test: Inhibition of CDK2/Cyclin A
[3] = molecular target: T2, Aurora kinase A (Homo sapiens, UniProt O14965); test: Inhibition of Aurora A
T2 sequence (O14965 whole entry): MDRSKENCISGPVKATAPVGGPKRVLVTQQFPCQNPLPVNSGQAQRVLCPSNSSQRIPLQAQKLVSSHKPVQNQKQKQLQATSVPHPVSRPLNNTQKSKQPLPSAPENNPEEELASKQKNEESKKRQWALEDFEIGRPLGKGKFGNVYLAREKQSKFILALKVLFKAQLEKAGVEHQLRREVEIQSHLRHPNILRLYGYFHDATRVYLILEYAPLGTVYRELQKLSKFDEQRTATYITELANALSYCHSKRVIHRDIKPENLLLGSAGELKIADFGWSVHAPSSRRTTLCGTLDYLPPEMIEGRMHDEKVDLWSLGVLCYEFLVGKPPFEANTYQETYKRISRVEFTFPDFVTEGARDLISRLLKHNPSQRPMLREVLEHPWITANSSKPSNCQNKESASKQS

[4] = system: A2780; test: Antiproliferative activity against human A2780 cells after 72 hrs by cell Titer_Glo assay; type: functional, cell-based; settings: A2780, 72 h
Method in brief: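 A2780 cells were seeded at 10000–30000 cells/cm² in medium with 10% FCS. After 24 h they were treated with serial dilutions of compound, in two replicates. Cell amount was read by Cell Titer Glo 72 h after treatment. IC50 came from sigmoidal fitting.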

[5] = Solubility in 5% dextrose; type: physicochemical
[6] = molecular target: Cytochrome P450 3A4 (Homo sapiens, UniProt P08684); test: Inhibition of human CYP3A4 assessed as compound remaining by LC/MS/MS analysis; type: ADME; design: concentration or dose not given beside the values
[7] = Half life in fasted nu/nu mouse at 10 mg/kg, iv by LC/MS/MS analysis; type: ADME, organism-based; design: dose 10 mg/kg, route intravenous; settings: in vivo
Method in brief: (§1)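 Overnight-fasted male Nu/Nu mice received a single 10 mg/kg dose iv or orally, in 5% dextrose vehicle, given as the hydrochloride salt. Three mice per route. Saphenous vein blood was drawn predose and at 0.083 (iv) or 0.25 (po), 0.5, 1, 6 and 24 h. Samples were spun at 10000g for 3 min at 4 °C, and plasma was stored at -80 °C until analysis.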

[8] = Clearance in fasted nu/nu mouse at 10 mg/kg, iv by LC/MS/MS analysis; type: ADME, organism-based; design: dose 10 mg/kg, route intravenous; settings: in vivo; method in brief: as §1
[9] = Volume of distribution at steady state in fasted nu/nu mouse at 10 mg/kg, iv by LC/MS/MS analysis; type: ADME, organism-based; design: dose 10 mg/kg, route intravenous; settings: in vivo, read-out: Vdss; method in brief: as §1
[10] = Half life in fasted nu/nu mouse at 10 mg/kg, po by LC/MS/MS analysis; type: ADME, organism-based; design: dose 10 mg/kg, route oral; settings: in vivo; method in brief: as §1
[11] = AUC in fasted nu/nu mouse at 10 mg/kg, po LC/MS/MS analysis; type: ADME, organism-based; design: dose 10 mg/kg, route oral; settings: plasma; method in brief: as §1
[12] = Oral bioavailability in fasted nu/nu mouse at 10 mg/kg by LC/MS/MS analysis; type: ADME, organism-based; settings: in vivo; method in brief: as §1
[13] = Cmax in fasted nu/nu mouse at 10 mg/kg, po by LC/MS/MS analysis; type: ADME, organism-based; design: dose 10 mg/kg, route oral; settings: in vivo; method in brief: as §1
[14] = organism: Homo sapiens; test: Protein binding in human plasma; settings: read-out: PPB (converted)
[15] = system: Mus musculus; test: Hepatic blood flow in fasted nu/nu mouse at 10 mg/kg, iv by LC/MS/MS analysis; type: ADME, organism-based, Liver; design: dose 10 mg/kg, route intravenous; settings: in vivo
[16] = molecular target: T1, Cyclin-dependent kinase 2; test: Inhibition of CDK2 in human A2780 cells assessed as reduction of hyperphosphorylated form of retinoblastoma protein at 1 uM relative to control; type: cell-based
Method in brief: (§2)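 A2780 human ovarian carcinoma cells (ECACC) were seeded at 25 000 cells/cm2 in RPMI 1640 pH 7.4 with 10% FBS and 2 mM L-glutamine, at 37 °C in 5% CO2. They were exposed 24 h later to 1 or 3 µM. Floating and adherent cells were harvested with trypsin/EDTA. Extracts were immunoblotted for hyper- and hypophosphorylated pRb and compared with untreated cells.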

[17] = molecular target: T1, Cyclin-dependent kinase 2; test: Inhibition of CDK2 in human A2780 cells assessed as reduction of hyperphosphorylated form of retinoblastoma protein at 3 uM relative to control; type: cell-based; method in brief: as §2
[18] = molecular target: T1, Cyclin-dependent kinase 2; test: Inhibition of CDK2 in human A2780 cells assessed as accumulation of hypophosphorylated form of retinoblastoma protein at 1 uM relative to control; type: cell-based; method in brief: as §2
[19] = molecular target: T1, Cyclin-dependent kinase 2; test: Inhibition of CDK2 in human A2780 cells assessed as accumulation of hypophosphorylated form of retinoblastoma protein at 3 uM relative to control; type: cell-based; method in brief: as §2

Chain of Cytochrome P450 3A4 (P08684 whole entry): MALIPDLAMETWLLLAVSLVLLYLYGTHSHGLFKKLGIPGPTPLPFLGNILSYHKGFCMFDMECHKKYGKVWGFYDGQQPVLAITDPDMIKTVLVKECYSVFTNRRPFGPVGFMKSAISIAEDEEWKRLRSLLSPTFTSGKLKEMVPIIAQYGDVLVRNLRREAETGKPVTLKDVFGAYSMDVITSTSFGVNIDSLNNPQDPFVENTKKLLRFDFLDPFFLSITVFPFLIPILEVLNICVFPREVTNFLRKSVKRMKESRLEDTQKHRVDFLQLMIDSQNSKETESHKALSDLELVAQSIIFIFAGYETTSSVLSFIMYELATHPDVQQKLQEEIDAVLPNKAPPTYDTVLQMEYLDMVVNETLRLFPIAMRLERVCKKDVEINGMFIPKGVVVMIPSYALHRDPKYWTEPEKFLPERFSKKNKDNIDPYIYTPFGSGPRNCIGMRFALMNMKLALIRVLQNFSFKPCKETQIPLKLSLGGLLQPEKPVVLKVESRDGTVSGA

| Structure (SMILES) | solubility [1] [µM] | IC50 [2] [nM] | IC50 [3] [nM] | IC50 [4] [nM] | other results |
| --- | --- | --- | --- | --- | --- |
| CN1CCN(c2ccc(Nc3ncc4c(n3)-c3c(c(C(N)=O)nn3C)CC4)cc2)CC1 | 156 (≈ 65.3 µg/mL) | 2 | 53 | 30 |  |
| CNC(=O)c1nn(C)c2c1C(C)(C)Cc1cnc(Nc3ccc(CN(C)C)cc3)nc1-2.Cl |  |  |  |  | solubility [5]: 10000 µg/mL; Activity [6]: 77%; half-life [7]: 1.4 h; clearance [8]: 53.3 mL/min/kg; Vd [9]: 4.04 L/kg; half-life [10]: 3.4 h; AUC [11]: 1.97 µM·h; bioavailability [12]: 28%; Cmax [13]: 570 nM; fraction unbound [14]: 0.05 |
| CNC(=O)c1nn(C)c2c1CCc1cnc(Nc3ccc(N4CCN(C)CC4)cc3)nc1-2 | 211 (≈ 91.3 µg/mL) | 45 | 175 | 190 |  |
| Cn1nc(C(=O)NCc2ccccc2)c2c1-c1nc(Nc3ccccc3)ncc1CC2 | 1 (≈ 0.41 µg/mL) | 1050 | 374 | 580 |  |
| CN1CCN(c2ccc(Nc3ncc4c(n3)-c3c(c(C(N)=O)nn3C)C(C)(C)C4)cc2)CC1 | 98 (≈ 43.8 µg/mL) | 17 | 582 | 50 |  |
| CNC(=O)c1nn(C)c2c1C(C)(C)Cc1cnc(Nc3ccc(N4CCN(C)CC4)cc3)nc1-2.Cl |  |  |  |  | solubility [5]: 10000 µg/mL; Activity [6]: 85%; half-life [7]: 2.6 h; clearance [8]: 31.2 mL/min/kg; Vd [9]: 4.82 L/kg; half-life [10]: 2.9 h; AUC [11]: 8.29 µM·h; bioavailability [12]: 85%; Activity [15]: 36%; Cmax [13]: 2350 nM |
| CNC(=O)c1nn(C)c2c1C(C)(C)Cc1cnc(Nc3cccc(N4CCN(C)CC4)c3)nc1-2 | 182 (≈ 83.8 µg/mL) | 31 | 1000 | 530 |  |
| Cn1nc(C(N)=O)c2c1-c1nc(Nc3ccccc3)ncc1CC2(C)C | < 1 | 24 | > 10000 | 170 |  |
| CNC(=O)c1nn(C)c2c1C(C)(C)Cc1cnc(Nc3ccc(N4CCOCC4)cc3)nc1-2 | 46 (≈ 20.6 µg/mL) | 137 | 649 | 370 |  |
| CNC(=O)c1nn(C)c2c1C(C)(C)Cc1cnc(Nc3ccc(CN4CCOCC4)cc3)nc1-2 | 133 (≈ 61.4 µg/mL) | 36 | 535 | 350 |  |
| CNC(=O)c1nn(C)c2c1C(C)(C)Cc1cnc(Nc3cccc(N(C)C)c3)nc1-2 | 41 (≈ 16.6 µg/mL) | 220 | 1440 | 3010 |  |
| CNC(=O)c1nn(C)c2c1C(C)(C)Cc1cnc(Nc3cccc(N4CCOCC4)c3)nc1-2 | 51 (≈ 22.8 µg/mL) | 248 | 625 | 700 |  |
| CNC(=O)c1nn(C)c2c1C(C)(C)Cc1cnc(Nc3ccc(N4CCN(C)CC4)cc3)nc1-2 |  |  |  |  | Activity [16]: Active; Activity [17]: Active; Activity [18]: Active; Activity [19]: Active |
| CN1CCN(c2ccc(Nc3ncc4c(n3)-c3c(c(C(N)=O)nn3C)C(C)(C)C4)cc2)CC1.Cl |  |  |  |  | solubility [5]: 3400 µg/mL; Activity [6]: 82%; fraction unbound [14]: 0.01 |
| CNC(=O)c1nn(C)c2c1C(C)(C)Cc1cnc(Nc3ccc(OC4CCN(C)CC4)cc3)nc1-2.Cl |  |  |  |  | solubility [5]: 10000 µg/mL; Activity [6]: 63%; half-life [7]: 1.9 h; clearance [8]: 43.7 mL/min/kg; Vd [9]: 5.27 L/kg; half-life [10]: 3.9 h; AUC [11]: 2.51 µM·h; bioavailability [12]: 38%; Cmax [13]: 600 nM |
| Cn1nc(C(N)=O)c2c1-c1nc(Nc3ccccc3)ncc1CC2 | 3 (≈ 0.961 µg/mL) |  |  |  |  |

| Structure (SMILES) | solubility [1] [µM] | IC50 [2] [nM] | IC50 [3] [nM] | IC50 [4] [nM] | other results |
| --- | --- | --- | --- | --- | --- |
| CNC(=O)c1nn(C)c2c1CCc1cnc(Nc3ccccc3)nc1-2 | 1 (≈ 0.334 µg/mL) |  |  |  |  |
| Cn1nc(C(=O)NC2CC2)c2c1-c1nc(Nc3ccccc3)ncc1CC2 | 1 (≈ 0.36 µg/mL) |  |  |  |  |
| CNC(=O)c1nn(C)c2c1C(C)(C)Cc1cnc(Nc3ccc(CN4CCN(C)CC4)cc3)nc1-2 | 170 (≈ 80.7 µg/mL) | 55 | 1620 | 240 |  |
| CNC(=O)c1nn(C)c2c1C(C)(C)Cc1cnc(Nc3cccc(CN4CCOCC4)c3)nc1-2 | 121 (≈ 55.8 µg/mL) | 160 | 638 | 870 |  |
| Cn1nc(C(=O)NCCO)c2c1-c1nc(Nc3ccccc3)ncc1CC2 | 7 (≈ 2.55 µg/mL) | 74 | 364 | 2380 |  |
| CNC(=O)c1nn(C)c2c1C(C)(C)Cc1cnc(Nc3ccc(N(C)C)cc3)nc1-2 | 56 (≈ 22.7 µg/mL) | 59 | 855 | 500 |  |
| Cn1nc(C(=O)Nc2ccccc2)c2c1-c1nc(Nc3ccccc3)ncc1CC2 | 1 (≈ 0.396 µg/mL) |  |  |  |  |
| CNC(=O)c1nn(C)c2c1C(C)(C)Cc1cnc(Nc3cccc(CN4CCN(C)CC4)c3)nc1-2 | 162 (≈ 76.9 µg/mL) | 59 | 1180 | 570 |  |
| CNC(=O)c1nn(C)c2c1C(C)(C)Cc1cnc(Nc3ccc(CN4CCN(C)CC4)cc3)nc1-2.Cl |  |  |  |  | solubility [5]: 10000 µg/mL; Activity [6]: 50%; half-life [7]: 1.8 h; clearance [8]: 31.6 mL/min/kg; Vd [9]: 3.23 L/kg; half-life [10]: 4.2 h; AUC [11]: 3.37 µM·h; bioavailability [12]: 42%; Cmax [13]: 770 nM; fraction unbound [14]: 0.01 |
| CNC(=O)c1nn(C)c2c1C(C)(C)Cc1cnc(Nc3ccc(OC4CCN(C)CC4)cc3)nc1-2 | 183 (≈ 87 µg/mL) | 29 | 1340 | 170 |  |
| CN1CCN(c2cccc(Nc3ncc4c(n3)-c3c(c(C(N)=O)nn3C)CC4)c2)CC1 | 47 (≈ 19.7 µg/mL) | 1 | 30 | 30 |  |
| Cn1nc(C(=O)NC2CCCC2)c2c1-c1nc(Nc3ccccc3)ncc1CC2 | 1 (≈ 0.388 µg/mL) |  |  |  |  |
| CNC(=O)c1nn(C)c2c1C(C)(C)Cc1cnc(Nc3ccc(CN(C)C)cc3)nc1-2 | 206 (≈ 86.4 µg/mL) | 35 | > 5000 | 110 |  |
| CNC(=O)c1nn(C)c2c1C(C)(C)Cc1cnc(Nc3cccc(CN(C)C)c3)nc1-2 | 193 (≈ 81 µg/mL) | 83 | 2940 | 500 |  |
| Cn1nc(C(N)=O)c2c1-c1nc(Nc3ccc(N4CCOCC4)cc3)ncc1CC2 | 10 (≈ 4.05 µg/mL) | 14 | 51 | 120 |  |
| CNC(=O)c1nn(C)c2c1C(C)(C)Cc1cnc(Nc3cccc(OC4CCN(C)CC4)c3)nc1-2 | 160 (≈ 76.1 µg/mL) | 47 | 1580 | 390 |  |
